The text below walks through data of ChEMBL document CHEMBL4011632, “Design, Synthesis, and Evaluation of Thiazolidine-2,4-dione Derivatives as a Novel Class of Glutaminase Inhibitors” (J Med Chem, 2017).

Calls of active or inactive are those of the source. The calls are words filed in the database; no cut-off is given here.

Data set [1] is described as follows: Total clearance in Sprague-Dawley rat at 0.1 mg/kg, iv by HPLC-MS analysis. Type of data set: ADME, organism-based. As to conditions: in vivo. Summed up: (§1)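 Male rats (330−380 g, 9−10 weeks old), jugular-vein cannulated 1 day before dosing, n = 3. Dosed iv in DMA/PEG400 (20%/80%, v/v) or po in 1% CMC/0.5% Tween-80. Blood (100 μL) drawn at 0, 2 min, 5 min (iv only), 15 and 30 min, and 1, 2, 4, 6, 8 and 24 h. Plasma measured by LC-MS/MS; parameters from noncompartmental analysis.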

A short description of data set [2]: Volume of distribution at steady state in Sprague-Dawley rat at 0.1 mg/kg, iv by HPLC-MS analysis. Type of data set: ADME, organism-based. The following applies: in vivo, read-out: Vdss. In short, it runs like this: (§2)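 Male rats (330−380 g, 9−10 weeks old), quarantined 1 week, jugular-vein cannula implanted 1 day before dosing; n = 3. Single iv dose in DMA/PEG400 (20%/80%, v/v). Blood (100 μL) was drawn via cannula at 0, 2, 5, 15, 30 min and 1, 2, 4, 6, 8, 24 h and kept on ice. Plasma was analysed by HPLC−MS/MS. Vss came from noncompartmental analysis.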

Data set [3] in a line: Cmax in Sprague-Dawley rat at 1 mg/kg, po by HPLC-MS analysis. Format: ADME, organism-based. Further details: dose 1 mg/kg, route oral. As to conditions: in vivo. Summed up:
as §1

A short description of data set [4]: AUC (0 to infinity) in Sprague-Dawley rat at 0.1 mg/kg, iv by HPLC-MS analysis. Format: ADME, organism-based. Set-up: dose 0.1 mg/kg, time infinity, route intravenous. The following applies: in vivo. In short, it runs like this:
as §1

Data set [5] in a line: AUC (0 to infinity) in Sprague-Dawley rat at 1 mg/kg, po by HPLC-MS analysis. Type of data set: ADME, organism-based. The following applies: in vivo. Further details: dose 1 mg/kg, route oral, time infinity. Summed up: as §1
Data set [6] in a line: Oral bioavailability in Sprague-Dawley rat at 1 mg/kg by HPLC-MS analysis. Format: ADME, organism-based. As to conditions: in vivo. In short, it runs like this: as §1
The subject of data set [7] is ASPC1. The data set is described as follows: Antitumor activity against human Aspc-1 cells xenografted in Balb/cAnN.Cg-Foxn1nu/CrlNarl mouse assessed as tumor growth inhibition at 25 mg/kg, ip once daily administered for 5 days followed by 2 days without dosing for 43 days relative to control. Type of data set: functional. The following applies: read-out: TGI. Summed up:
(§3)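 Male nude mice (7−8 weeks, 18−22 g) received 4.5 × 10^6 AsPC-1 cells sc in the right flank, in HBSS mixed 1:1 with Matrigel. Mice were randomized once mean tumor reached ~100 mm3 (day 1). Dosing was ip once daily, 5 days on/2 days off, with 2% DMSO/PBS as vehicle. Tumors were measured twice weekly, V = ab²/2. %TGI = [1 − ((Tt − T0)/(Ct − C0))] × 100 from median volumes; Student's t test.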
Background: Xenograft models place foreign cells or tissue in a host animal.

For data set [8], the system named is ASPC1. The data set is described as follows: Antitumor activity against human Aspc-1 cells xenografted in Balb/cAnN.Cg-Foxn1nu/CrlNarl mouse assessed as tumor growth inhibition at 50 mg/kg, ip once daily administered for 5 days followed by 2 days without dosing for 43 days relative to control. As to conditions: read-out: TGI. Type of data set: functional. In short, it runs like this:
as §3

Data set [9] has as its system Mus musculus. As to the kind of experiment: Toxicity in BALB/CAnN.Cg-Foxn1nu/CrlNarl mouse xenografted with human Aspc-1 cells assessed as loss in body weight at 25 mg/kg, ip once daily administered for 5 days followed by 2 days without dosing for 43 days relative to control. Type of data set: organism-based, BALB/C. As to conditions: in vivo.
Data set [10] has as its target T1, Glutaminase liver isoform, mitochondrial (Homo sapiens) (UniProt Q9UI32).
T1 sequence (whole entry): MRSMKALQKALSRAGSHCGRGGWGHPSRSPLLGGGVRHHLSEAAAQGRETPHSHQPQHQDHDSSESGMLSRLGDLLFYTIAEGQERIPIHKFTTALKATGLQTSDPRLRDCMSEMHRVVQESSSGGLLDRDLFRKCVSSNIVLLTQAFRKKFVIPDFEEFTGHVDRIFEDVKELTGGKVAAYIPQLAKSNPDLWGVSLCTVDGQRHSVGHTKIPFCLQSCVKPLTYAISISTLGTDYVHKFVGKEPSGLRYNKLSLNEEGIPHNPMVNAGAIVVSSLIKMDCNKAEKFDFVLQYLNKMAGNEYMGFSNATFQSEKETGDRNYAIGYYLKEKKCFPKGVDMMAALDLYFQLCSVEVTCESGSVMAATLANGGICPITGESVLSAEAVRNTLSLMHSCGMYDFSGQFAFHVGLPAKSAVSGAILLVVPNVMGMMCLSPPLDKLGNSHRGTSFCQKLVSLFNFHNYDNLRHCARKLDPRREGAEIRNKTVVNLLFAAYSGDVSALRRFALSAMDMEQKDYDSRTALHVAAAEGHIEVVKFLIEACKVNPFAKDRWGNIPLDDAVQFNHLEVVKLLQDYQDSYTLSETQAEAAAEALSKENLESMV
The data set is described as follows: Inhibition of human GLS2 in GLS1 deficient human Aspc-1 cells assessed as decrease in cellular glutamate production after 4 hrs by amplex red glutamic acid assay. In short, it runs like this: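 GLS-knockout AsPC-1 cells made with GLS-KO ZFN mRNA, single-cell cloned, and grown in glutamine-free RPMI 1640 with 10% FBS. Cells seeded at 30 000/well and grown 24 h at 37 °C. Treated 4 h with 1% DMSO vehicle or 3.13−100 μM inhibitor, washed with PBS, and lysed in NP-40 buffer (4 °C, 20 min). Lysate glutamate measured by Amplex Red. Three independent experiments in duplicate.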

Data set [11] can be described thus: Terminal half life in Sprague-Dawley rat at 2 mg/kg, iv by HPLC-MS analysis. Format: ADME, organism-based. As to conditions: in vivo, read-out: beta t1/2 (converted). In short, it runs like this:
as §1

The nature of data set [12]: Total clearance in Sprague-Dawley rat at 2 mg/kg, iv by HPLC-MS analysis. Format: ADME, organism-based. As to conditions: in vivo. Summed up:
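Male rats (330−380 g, 9−10 weeks old), jugular-vein cannulated 1 day before dosing, n = 3. Dosed iv in DMA/PEG400 (20%/80%, v/v) or po in 1% CMC/0.5% Tween-80. Plasma measured by LC-MS/MS; parameters from noncompartmental analysis.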

Data set [13] can be described thus: Volume of distribution at steady state in Sprague-Dawley rat at 2 mg/kg, iv by HPLC-MS analysis. Format: ADME, organism-based. As to conditions: in vivo, read-out: Vdss. In short, it runs like this:
as §2

Data set [14] relates to ASPC1. The data set is described as follows: Antitumor activity against human Aspc-1 cells xenografted in Balb/cAnN.Cg-Foxn1nu/CrlNarl mouse assessed as tumor growth inhibition at 25 mg/kg, ip once daily administered for 5 days followed by 2 days without dosing for 68 days relative to control. Format: functional. The following applies: read-out: TGI. Summed up:
as §3

For data set [15], the system named is Mus musculus. As to the kind of experiment: Toxicity in BALB/CAnN.Cg-Foxn1nu/CrlNarl mouse xenografted with human Aspc-1 cells assessed as loss in body weight at 25 to50 mg/kg, ip once daily administered for 5 days followed by 2 days without dosing for 68 days relative to control. Format: organism-based, BALB/C. The following applies: in vivo, 1632 h.
Data set [16] relates to Mus musculus. The data set is described as follows: Toxicity in BALB/CAnN.Cg-Foxn1nu/CrlNarl mouse xenografted with human Aspc-1 cells assessed as overt toxicity at 25 to 50 mg/kg, ip once daily administered for 5 days followed by 2 days without dosing for 68 days. Type of data set: organism-based, BALB/C. As to conditions: in vivo.
Data set [17] concerns HCC1806. The data set is described as follows: Synergistic cytotoxicity against human HCC1806 cells assessed as reduction in cell viability at ED50 in presence of BPTES by MTS assay. Format: functional. Summed up:
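HCC1806 breast carcinoma cells seeded at 3000 cells/well and co-treated with the inhibitor and BPTES; viability read by MTS. […] Three independent experiments.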
On the technique in general: Tetrazolium assays rely on reduction of a dye to a coloured formazan, in cell work by metabolically active cells.

In data set [18] the target is Glutaminase 1/2 (Homo sapiens) (UniProt O94925+Q9UI32). As to conditions: 3.13 to 100 uM.
Sequence of Glutaminase 1/2 (Homo sapiens) (O94925 whole entry, looked up, one chain of several): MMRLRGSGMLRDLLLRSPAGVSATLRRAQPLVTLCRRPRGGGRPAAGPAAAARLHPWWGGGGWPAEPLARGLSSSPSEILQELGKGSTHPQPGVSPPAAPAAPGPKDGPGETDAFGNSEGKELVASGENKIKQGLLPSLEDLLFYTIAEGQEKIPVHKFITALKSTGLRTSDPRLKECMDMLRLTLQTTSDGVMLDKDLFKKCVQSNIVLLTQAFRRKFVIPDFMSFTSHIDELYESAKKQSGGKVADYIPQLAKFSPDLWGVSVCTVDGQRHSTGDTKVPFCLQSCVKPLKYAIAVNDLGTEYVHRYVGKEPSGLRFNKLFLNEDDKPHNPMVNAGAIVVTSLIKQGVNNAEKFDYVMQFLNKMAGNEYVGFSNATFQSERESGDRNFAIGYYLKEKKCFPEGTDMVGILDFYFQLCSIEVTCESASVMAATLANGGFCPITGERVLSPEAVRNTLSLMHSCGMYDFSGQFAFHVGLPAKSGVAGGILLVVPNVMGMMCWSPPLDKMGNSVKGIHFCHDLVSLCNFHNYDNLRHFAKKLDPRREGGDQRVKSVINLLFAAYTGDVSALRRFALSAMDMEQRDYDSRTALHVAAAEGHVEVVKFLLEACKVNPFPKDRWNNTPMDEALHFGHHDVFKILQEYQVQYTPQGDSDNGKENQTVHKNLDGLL

By clearance is commonly meant the rate of elimination divided by the concentration. In general, Cmax refers to the maximum level reached in the sampled fluid or tissue. By AUC(0-inf) is commonly meant the area under the concentration-time curve extrapolated to infinity. Read a high AUC(0-inf) as high exposure. The term bioavailability denotes dose-corrected exposure relative to a reference, in per cent. The low end stands for poor availability, the high end for good availability.

In turn, `Cc1cc(/C=C2\SC(=O)NC2=O)c(C)n1-c1ccc(-c2ccc(/C=C3\SC(=O)NC3=O)cc2)cc1` came in with a clearance in [1] of 0.4 mL/min/kg. For the same molecule, the Vd in data set [2] worked out at 0.4 L/kg. In [3], this molecule yielded a Cmax of 16.6 ng/mL. The AUC(0-inf) in [4] is 3410 ng·h/mL; in data set [5], 222 ng·h/mL. The molecule also had a bioavailability in data set [6] of 1%. The inhibition in vivo at 25 mg/kg in data set [7] is 60%. Besides, in data set [8], the inhibition in vivo at 50 mg/kg was 64%. Also, the Activity in [9] is listed as above 10%.
In the case of `O=C1NC(=O)/C(=C/c2ccc(-c3ccc(-n4c(-c5cccs5)cc(/C=C5\SC(=O)NC5=O)c4-c4cccs4)cc3)cc2)S1`, the inhibition entry in [10] was “Dose-dependent effect”. Further, in data set [11], the half-life is 300 min. In data set [12], this molecule had a clearance of 0.9 mL/min/kg. In addition, the Vd in data set [13] is 0.1 L/kg. The inhibition in vivo at 25 mg/kg in data set [14] was 2.3%. The figures for the Activity in [15] and in [16] were above 10% and “Non-Toxic”, respectively. Also, the CI in [17] is given as 0.13 - 0.14. The inhibition entry in data set [18] was “Active”.
